Experimental data pooled from the literature.
Effect on: cell growth or viability

With `O=C1C(=Nc2ccc(Cl)cc2Br)c2ccccc2N1Cc1ccc(Br)cc1` the IC50 was 1.65 µM (B16; MTT; 48 h).
`N#Cc1ccc(-c2cc(COc3cc(=O)oc4ccccc34)on2)cc1` gave an IC50 of greater than 100 µM (Z-138; MTS; 72 h).
With `C[C@H](Nc1ccc2c(c1)OCCn1cc(N3C(=O)OC[C@H]3C(F)F)nc1-2)C(N)=O` the EC50 was 449 nM (BT-20; ATP luminescence; 5 days).
With `CN(C)CCNC(=O)c1ccc(-c2nc3ccc4[nH]ncc4c3c3c2CCCCC3)c(F)c1` the GI50 was 3.55 µM (G-361; 72 h).
`Cc1nc(Nc2ncc(C(=O)Nc3c(C)cccc3Cl)s2)cc(N2CC[C@H](O)C2)n1` gave an inhibition of 56% (Z-138; ATP luminescence; 10 µM; 72 h).
The IC50 of `FC(F)(F)c1cc(OCc2cc(-c3ccccc3)no2)c2ccccc2n1` is reported as 68.2 µM (Z-138; MTS; 72 h).
The IC50 of `O=C(CCc1ccc(Cl)cc1)N1C(=O)C(=Nc2ccc(Cl)cc2Br)c2ccccc21` is reported as 23.6 µM (B16; MTT; 48 h).
`COc1cc([C@@H]2c3cc4c(cc3[C@@H](O[C@@H]3O[C@@H]5CO[C@@H](C)O[C@H]5[C@H](O)[C@H]3O)[C@H]3COC(=O)[C@H]23)OCO4)cc(OC)c1O` has an IC50 of 0.08 µM (Z-138; MTS; 72 h).
For `Cc1ccc(CN2C(=O)C(=Nc3c(C(C)C)cccc3C(C)C)c3ccccc32)cc1`, the IC50 was 57.2 µM (B16; MTT; 48 h).
`CN(C)CCNC(=O)c1ccc(-c2nc3ccc4[nH]ncc4c3c3c2CCCC3)cc1` gave a GI50 of 3.5 µM (G-361; 72 h).
`O=C1C(=Nc2ccccc2Br)c2ccccc2N1Cc1ccccc1` has an IC50 of 0.5 µM (B16; MTT; 48 h).
`CN(C)CCNC(=O)c1ccc(-c2nc3ccc4[nH]ncc4c3c3c2CCCCC3)cc1` gave a GI50 of greater than 10 µM (G-361; 72 h).
`O=c1cc(OCc2cc(-c3ccccn3)no2)c2ccccc2o1` gave an IC50 of greater than 100 µM (Z-138; MTS; 72 h).
The GI50 of `CCc1nc(C(N)=O)c(Nc2ccc(N3CCC(N4CCN(C)CC4)CC3)c(OC)c2)nc1NC1CCOCC1` is reported as 1.17 µM (G-361; 72 h).
With `Cc1nc(NC(=O)N2CCC[C@H]2C(N)=O)sc1-c1ccnc(C(C)(C)C(F)(F)F)c1` the EC50 was 2480 nM (BT-20; ATP luminescence; 5 days).
The GI50 of `Cc1n[nH]c2ccc3nc(-c4ccc(C(=O)NCCN(C)C)cc4F)c4c(c3c12)CCCCC4` is reported as greater than 10 µM (G-361; 72 h).
With `C=CCN1C(=O)C(=Nc2cccc(C)c2)c2ccccc21` the IC50 was 28.6 µM (B16; MTT; 48 h).
